Measured values reported in ChEMBL document CHEMBL1149561, “Synthesis of benzothiazole semicarbazones as novel anticonvulsants--the role of hydrophobic domain” (Bioorg Med Chem Lett, 2007).

tested on: Mus musculus; assay: Anticonvulsant activity in Swiss Albino mouse at 30 mg/kg after 0.5 hrs by MES screen test; assay type: functional; conditions: not given; call rule not given here
How it was run: (§1)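 Swiss albino mice (25–30 g) given 30 mg/kg i.p. Maximal electroshock (MES) seizure test run 0.5 and 4 h after dosing. Activity read out as % of animals protected. Phenytoin at 30 mg/kg i.p. served as standard.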

**Q.** Which Activity does the source give for `COc1ccc(/C(C)=N/NC(=O)Nc2nc3ccc(C)cc3s2)cc1` here?
**A.** 83.3%

**Q.** With `COc1ccc2nc(NC(=O)N/N=C(\C)c3ccc(O)cc3)sc2c1` as the compound, how does the Activity read?
**A.** 66.6%

**Q.** Which Activity does the source give for `COc1ccc(/C(C)=N/NC(=O)Nc2nc3ccc(OC)cc3s2)cc1` here?
**A.** 83.3%

**Q.** Which Activity does the source give for `C/C(=N\NC(=O)Nc1nc2ccc(Cl)cc2s1)c1ccc(O)cc1` here?
**A.** 50%

**Q.** Which Activity does the source give for `C/C(=N\NC(=O)Nc1nc2ccc(C)cc2s1)c1ccc(O)cc1` here?
**A.** 66.6%

**Q.** Which Activity does the source give for `COc1ccc2nc(NC(=O)N/N=C(\C)c3ccccc3)sc2c1` here?
**A.** 83.3%

**Q.** Which Activity does the source give for `COc1ccc(/C(C)=N/NC(=O)Nc2nc3ccc(Cl)cc3s2)cc1` here?
**A.** 66.6%

**Q.** For `C/C(=N\NC(=O)Nc1nc2ccc(C)cc2s1)c1ccccc1`, which Activity is on record?
**A.** 33.3%

**Q.** Which Activity does the source give for `C/C(=N\NC(=O)Nc1nc2ccc(C)cc2s1)c1ccc([N+](=O)[O-])cc1` here?
**A.** 100%

**Q.** With `COc1ccc2nc(NC(=O)NN=C(c3ccccc3)c3ccccc3)sc2c1` as the compound, how does the Activity read?
**A.** 100%

**Q.** For `O=C(NN=C(c1ccccc1)c1ccccc1)Nc1nc2ccc(Cl)cc2s1`, which Activity is on record?
**A.** 50%

**Q.** For `Cc1ccc2nc(NC(=O)NN=C(c3ccccc3)c3ccccc3)sc2c1`, which Activity is on record?
**A.** 33.3%

**Q.** Which Activity does the source give for `C/C(=N\NC(=O)Nc1nc2ccc(Cl)cc2s1)c1ccccc1` here?
**A.** 100%

**Q.** For `C/C(=N\NC(=O)Nc1nc2ccc(Cl)cc2s1)c1ccc([N+](=O)[O-])cc1`, which Activity is on record?
**A.** 33.3%

**Q.** With `COc1ccc2nc(NC(=O)N/N=C(\C)c3ccc([N+](=O)[O-])cc3)sc2c1` as the compound, how does the Activity read?
**A.** 100%

**Q.** With `O=C1NC(=O)C(c2ccccc2)(c2ccccc2)N1` [PHENYTOIN] as the compound, how does the Activity read?
**A.** 100%

tested on: Mus musculus; assay: Anticonvulsant activity in swiss Albino mouse at 30 mg/kg after 4 hrs by MES screen test; assay type: functional; conditions: not given; how it was run: as §1

**Q.** With `COc1ccc(/C(C)=N/NC(=O)Nc2nc3ccc(C)cc3s2)cc1` as the compound, how does the Activity read?
**A.** 83.3%

**Q.** For `COc1ccc2nc(NC(=O)N/N=C(\C)c3ccc(O)cc3)sc2c1`, which Activity is on record?
**A.** 50%

**Q.** Which Activity does the source give for `COc1ccc(/C(C)=N/NC(=O)Nc2nc3ccc(OC)cc3s2)cc1` here?
**A.** 83.3%

**Q.** For `C/C(=N\NC(=O)Nc1nc2ccc(Cl)cc2s1)c1ccc(O)cc1`, which Activity is on record?
**A.** 50%

**Q.** For `C/C(=N\NC(=O)Nc1nc2ccc(C)cc2s1)c1ccc(O)cc1`, which Activity is on record?
**A.** 66.6%

**Q.** Which Activity does the source give for `COc1ccc2nc(NC(=O)N/N=C(\C)c3ccccc3)sc2c1` here?
**A.** 66.6%

**Q.** For `COc1ccc(/C(C)=N/NC(=O)Nc2nc3ccc(Cl)cc3s2)cc1`, which Activity is on record?
**A.** 66.6%

**Q.** Which Activity does the source give for `C/C(=N\NC(=O)Nc1nc2ccc(C)cc2s1)c1ccccc1` here?
**A.** 33.3%

**Q.** With `C/C(=N\NC(=O)Nc1nc2ccc(C)cc2s1)c1ccc([N+](=O)[O-])cc1` as the compound, how does the Activity read?
**A.** 100%

**Q.** Which Activity does the source give for `COc1ccc2nc(NC(=O)NN=C(c3ccccc3)c3ccccc3)sc2c1` here?
**A.** 100%

**Q.** With `O=C(NN=C(c1ccccc1)c1ccccc1)Nc1nc2ccc(Cl)cc2s1` as the compound, how does the Activity read?
**A.** 33.3%

**Q.** For `Cc1ccc2nc(NC(=O)NN=C(c3ccccc3)c3ccccc3)sc2c1`, which Activity is on record?
**A.** 33.3%

**Q.** With `C/C(=N\NC(=O)Nc1nc2ccc(Cl)cc2s1)c1ccccc1` as the compound, how does the Activity read?
**A.** 83.3%

**Q.** With `C/C(=N\NC(=O)Nc1nc2ccc(Cl)cc2s1)c1ccc([N+](=O)[O-])cc1` as the compound, how does the Activity read?
**A.** 33.3%

**Q.** For `COc1ccc2nc(NC(=O)N/N=C(\C)c3ccc([N+](=O)[O-])cc3)sc2c1`, which Activity is on record?
**A.** 100%

**Q.** Which Activity does the source give for `O=C1NC(=O)C(c2ccccc2)(c2ccccc2)N1` [PHENYTOIN] here?
**A.** 100%

tested on: Mus musculus; assay: Neurotoxicity in Swiss Albino mouse at 30 mg/kg after 0.5 hrs by rotarod test; assay type: toxicity, organism-based; design: dose 30 mg/kg; conditions: in vivo
How it was run: (§2)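 Swiss albino mice received 30 mg/kg i.p. Motor impairment scored on the rotarod 0.5 and 4 h after dosing. Results given as number of animals showing toxicity over number tested.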

**Q.** For `COc1ccc(/C(C)=N/NC(=O)Nc2nc3ccc(C)cc3s2)cc1`, which Activity is on record?
**A.** Not Active

**Q.** For `COc1ccc(/C(C)=N/NC(=O)Nc2nc3ccc(OC)cc3s2)cc1`, which Activity is on record?
**A.** Not Active

**Q.** For `COc1ccc2nc(NC(=O)N/N=C(\C)c3ccccc3)sc2c1`, which Activity is on record?
**A.** Not Active

**Q.** With `C/C(=N\NC(=O)Nc1nc2ccc(C)cc2s1)c1ccc([N+](=O)[O-])cc1` as the compound, how does the Activity read?
**A.** Not Active

**Q.** With `COc1ccc2nc(NC(=O)NN=C(c3ccccc3)c3ccccc3)sc2c1` as the compound, how does the Activity read?
**A.** Not Active

**Q.** With `C/C(=N\NC(=O)Nc1nc2ccc(Cl)cc2s1)c1ccccc1` as the compound, how does the Activity read?
**A.** Not Active

**Q.** Which Activity does the source give for `COc1ccc2nc(NC(=O)N/N=C(\C)c3ccc([N+](=O)[O-])cc3)sc2c1` here?
**A.** Not Active

**Q.** Which Activity does the source give for `O=C1NC(=O)C(c2ccccc2)(c2ccccc2)N1` [PHENYTOIN] here?
**A.** Not Active

tested on: Mus musculus; assay: Neurotoxicity in Swiss Albino mouse at 30 mg/kg after 4 hrs by rotarod test; assay type: toxicity, organism-based; design: dose 30 mg/kg; conditions: in vivo; how it was run: as §2

**Q.** With `COc1ccc(/C(C)=N/NC(=O)Nc2nc3ccc(C)cc3s2)cc1` as the compound, how does the Activity read?
**A.** Not Active

**Q.** For `COc1ccc(/C(C)=N/NC(=O)Nc2nc3ccc(OC)cc3s2)cc1`, which Activity is on record?
**A.** Not Active

**Q.** Which Activity does the source give for `COc1ccc2nc(NC(=O)N/N=C(\C)c3ccccc3)sc2c1` here?
**A.** Not Active

**Q.** For `C/C(=N\NC(=O)Nc1nc2ccc(C)cc2s1)c1ccc([N+](=O)[O-])cc1`, which Activity is on record?
**A.** Not Active

**Q.** Which Activity does the source give for `COc1ccc2nc(NC(=O)NN=C(c3ccccc3)c3ccccc3)sc2c1` here?
**A.** Not Active

**Q.** For `C/C(=N\NC(=O)Nc1nc2ccc(Cl)cc2s1)c1ccccc1`, which Activity is on record?
**A.** Not Active

**Q.** For `COc1ccc2nc(NC(=O)N/N=C(\C)c3ccc([N+](=O)[O-])cc3)sc2c1`, which Activity is on record?
**A.** Not Active

**Q.** Which Activity does the source give for `O=C1NC(=O)C(c2ccccc2)(c2ccccc2)N1` [PHENYTOIN] here?
**A.** Not Active

tested on: not listed separately; assay: Lipophilicity, log P of the compound; assay type: physicochemical; conditions: octanol/water

**Q.** For `C/C(=N\NC(=O)Nc1nc2ccc(C)cc2s1)c1ccc([N+](=O)[O-])cc1`, which logP is on record?
**A.** 3.22

**Q.** With `C/C(=N\NC(=O)Nc1nc2ccc(Cl)cc2s1)c1ccccc1` as the compound, how does the logP read?
**A.** 3.12
